Results taken from ChEMBL document CHEMBL3992505, “Optimization of substituted imidazobenzodiazepines as novel asthma treatments” (Eur J Med Chem, 2017).

Legend:
Mus musculus [1] = test: Neurotoxicity in Swiss Webster mouse assessed as induction of senorimotor impairment at 15 mg/kg administered 10 mins prior to testing and measured for 3 mins at 10 to 60 mins after drug administration by rotarod method; type: toxicity, organism-based; details: in vivo
[2] = Cytotoxicity in HEK293 cells after 48 hrs by Cell-titer Glo reagent based assay; details: human, read-out: LD50
Outline: (§1)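 Cells (HEK293, HepG2 or BEAS2B) exposed to compounds at a range of concentrations for 48 h; viability read by Cell-Titer Glo luminescence. Normalized to DMSO (negative) and 3-dibutylamino-1-(4-hexyl-phenyl)-propan-1-one at 150 μM final in DMSO (positive).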

Liver [3] = test: Metabolic stability in human liver microsomes assessed as compound remaining at 10 uM after 1 hr by LC-MS/MS analysis; type: ADME, microsome
Outline: (§2)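 Compound stability was measured in human or mouse liver microsomes as percent remaining after 1 h. Data came from two independent experiments, each run in triplicate.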

[4] = Half life in human liver microsomes at 10 uM by LC-MS/MS analysis; type: ADME, microsome
[5] = Cytotoxicity in human HepG2 cells after 48 hrs by Cell-titer Glo reagent based assay; details: read-out: LD50; outline: as §1
[6] = Cytotoxicity in human BEAS2B cells after 48 hrs by Cell-titer Glo reagent based assay; set-up: species or system BEAS-2B; details: read-out: LD50; outline: as §1
Liver [7] = test: Metabolic stability in mouse liver microsomes assessed as compound remaining at 10 uM after 1 hr by LC-MS/MS analysis; type: ADME, microsome; outline: as §2
[8] = (§3) Half life in mouse liver microsomes at 10 uM by LC-MS/MS analysis; type: ADME, microsome; details: liver microsomes
Mus musculus [9] = test: Neurotoxicity in Swiss Webster mouse assessed as induction of senorimotor impairment at 40 mg/kg, ip administered 10 mins prior to testing and measured for 3 mins at 10 to 60 mins after drug administration by rotarod method; type: toxicity, organism-based; details: in vivo
Outline: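 Swiss Webster mice, pre-trained at 15 rpm until they held on for 3 min at three consecutive sessions, were given a single i.p. dose of 40 mg/kg in 10% DMSO/40% propylene glycol/50% PBS. Rotarod at 15 rpm for 3 min at 10, 30 and 60 min after dosing. Falls before 3 min scored as fail, with time of fall recorded. N = 10, mean ± SEM. Vehicle and diazepam 5 mg/kg i.p. controls. Mice rested 2–3 days between doses.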

Liver [10] = test: as §3; type: ADME, microsome; details: microsomes, 10 µM
[11] = Solubility of the compound in 50% PBS/40% propylene glycol/10% DMSO at 10 uM; type: physicochemical; details: buffer
[12] = Solubility of the compound in PBS/1% DMSO at 10 uM; type: physicochemical; details: buffer
Outline: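 Solubility was judged at 10 μM in PBS containing 1% DMSO.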

| SMILES | Activity (Mus musculus [1]) | CC50 at 48 h [2] [µM] | Stability (Liver [3]) [%] | half-life at 10 µM [4] [min] | CC50 at 48 h [5] [µM] | CC50 at 48 h [6] [µM] | Stability (Liver [7]) [%] | half-life at 10 µM [8] [min] | Activity (Mus musculus [9]) | t1/2 (Liver [10]) [min] | solubility [11] | solubility [12] |
| --- | --- | --- | --- | --- | --- | --- | --- | --- | --- | --- | --- | --- |
| COc1ccc2c(c1)C(=O)N1CCC[C@H]1c1c(C(=O)OC(C)(C)C)ncn1-2 | Toxic | > 100 | 92.1 | 713 | > 400 | > 200 | 16.2 | 24.1 | – | – | – | – |
| [2H]C([2H])([2H])Oc1ccc2c(c1)C(=O)N1CCC[C@H]1c1c(C(=O)N(C)C)ncn1-2 | – | > 400 | 96.3 | 799 | > 400 | > 400 | 83.1 | 1480 | Non-Toxic | – | – | – |
| [2H]C([2H])([2H])Oc1ccc2c(c1)C(=O)N1CCC[C@H]1c1c(C(=O)OCC(C)C)ncn1-2 | – | > 100 | 78.7 | 201 | > 200 | > 200 | 22.4 | 26.9 | Toxic | – | – | – |
| CCOC(=O)c1ncn2c1[C@@H]1CCCN1C(=O)c1cc(O)ccc1-2 | – | > 400 | 91.7 | 659 | > 400 | > 400 | 91.1 | 540 | Non-Toxic | – | – | – |
| [2H]C([2H])([2H])Oc1ccc2c(c1)C(=O)N1CCC[C@H]1c1c(C(=O)NC3CC3)ncn1-2 | – | > 200 | 88.1 | 1800 | > 400 | > 400 | 94.1 | – | – | 17.7 | – | – |
| COC(=O)c1ncn2c1[C@@H]1CCCN1C(=O)c1cc(OC)ccc1-2 | – | > 400 | 89.7 | 666 | > 400 | > 400 | 70.3 | 129 | – | – | – | – |
| [2H]C([2H])([2H])Oc1ccc2c(c1)C(=O)N1CCC[C@H]1c1c(C(=O)OC(C(F)(F)F)C(F)(F)F)ncn1-2 | – | > 200 | 77.1 | 204 | > 400 | > 400 | 62.5 | 109 | – | – | Insoluble | – |
| [2H]C([2H])([2H])Oc1ccc2c(c1)C(=O)N1CCC[C@H]1c1c(C(=O)NC)ncn1-2 | – | > 100 | 94.9 | 1430 | > 400 | > 400 | 56.8 | 77.4 | – | – | – | – |
| [2H]C([2H])([2H])Oc1ccc2c(c1)C(=O)N1CCC[C@H]1c1c(C(=O)OC)ncn1-2 | – | > 400 | 92.9 | 979 | > 400 | > 400 | 85.9 | 285 | Toxic | – | – | – |
| CCOC(=O)c1ncn2c1[C@@H]1CCCN1C(=O)c1cc(OC)ccc1-2 | – | > 400 | 99.1 | – | > 400 | > 400 | 85.4 | 318 | – | – | – | – |
| COc1ccc2c(c1)C(=O)N1CCC[C@H]1c1c(C(=O)NC(C)(C)C)ncn1-2 | – | > 200 | 92.8 | 194 | > 400 | > 400 | 4.2 | – | – | 624 | – | – |
| [2H]C([2H])([2H])Oc1ccc2c(c1)C(=O)N1CCC[C@H]1c1c(C(=O)O)ncn1-2 | – | > 400 | 84.6 | 336 | > 400 | > 400 | 84.6 | 283 | Non-Toxic | – | – | – |
| COc1ccc2c(c1)C(=O)N1CCC[C@H]1c1c(C(=O)OC(C(F)(F)F)C(F)(F)F)ncn1-2 | – | > 200 | – | – | > 400 | > 400 | – | – | – | – | Insoluble | Insoluble |
| COc1ccc2c(c1)C(=O)N1CCC[C@H]1c1c(C(=O)OCC(C)C)ncn1-2 | – | > 100 | 77.8 | 169 | > 200 | > 200 | 13.4 | 19.5 | – | – | Insoluble | – |
